Laboratory results published in ChEMBL document CHEMBL4033790, “Design and Synthesis of Novel Deuterated Ligands Functionally Selective for the γ-Aminobutyric Acid Type A Receptor (GABAAR) α6 Subtype with Improved Metabolic Stability and Enhanced Bioavailability” (J Med Chem, 2018).
≈ marks a conversion by molar mass, not a printed value. Calls of active or inactive are those of the source. The calls are words filed in the database; no cut-off is given here.

How the values were obtained:
[1] = Drug level in human liver microsomes treated with 7-Methoxy-2-(4-methoxy-d3-phenyl)-2,5-dihydro-3H-pyrazolo-[4,3-c]quinolin-3-one after 60 mins by LC-MS analysis; assay type: ADME; conditions: 1 h
[2] = Drug level in mouse liver microsomes treated with 7-Methoxy-2-(4-methoxy-d3-phenyl)-2,5-dihydro-3H-pyrazolo-[4,3-c]quinolin-3-one after 60 mins by LC-MS analysis; assay type: ADME; conditions: 1 h
[3] = Drug level in human liver microsomes treated with 7-Methoxy-d3-2-(4-methoxyphenyl)-2,5-dihydro-3H-pyrazolo-[4,3-c]quinolin-3-one after 60 mins by LC-MS analysis; assay type: ADME; conditions: 1 h
[4] = Drug level in mouse liver microsomes treated with 7-Methoxy-d3-2-(4-methoxyphenyl)-2,5-dihydro-3H-pyrazolo-[4,3-c]quinolin-3-one after 60 mins by LC-MS analysis; assay type: ADME; conditions: 1 h
[5] = Drug level in human liver microsomes treated with 7-Methoxy-d3-2-(6-methoxypyridin-3-yl)-2,5-dihydro-3Hpyrazolo[4,3-c]quinolin-3-one after 60 mins by LC-MS analysis; assay type: ADME; conditions: 1 h
[6] = Drug level in mouse liver microsomes treated with 7-Methoxy-d3-2-(6-methoxypyridin-3-yl)-2,5-dihydro-3Hpyrazolo[4,3-c]quinolin-3-one after 60 mins by LC-MS analysis; assay type: ADME; conditions: 1 h
[7] = Drug level in mouse liver microsomes treated with 7-Methoxy-2-(6-methoxy-d3-pyridin-3-yl)-2,5-dihydro-3Hpyrazolo[4,3-c]quinolin-3-one after 60 mins by LC-MS analysis; assay type: ADME; conditions: 1 h
[8] = Drug level in human liver microsomes treated with 7-Methoxy-2-(6-methoxy-d3-pyridin-3-yl)-2,5-dihydro-3Hpyrazolo[4,3-c]quinolin-3-one after 60 mins by LC-MS analysis; assay type: ADME; conditions: 1 h
[9] = biological target: Voltage-gated inwardly rectifying potassium channel KCNH2 (Homo sapiens, UniProt Q12809); assay: Displacement of [3H]-dofetilide from human ERG expressed in HEK cell membranes at >10 uM after 60 to 90 mins by scintillation counting
[10] = biological target: GABA A receptor alpha-4/beta-3/gamma-2 (Homo sapiens) (UniProt P18507+P28472+P48169); assay: Positive allosteric modulation of GABA-A receptor alpha4beta3gamma2 (unknown origin) expressed in Xenopus laevis oocytes assessed as potentiation of EC3 GABA induced currents up to 1 uM at -60 mV holding potential by electrophysiological method relative to GABA; assay type: cell-based
Outline: (§1)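 Stage 5–6 defolliculated Xenopus oocytes were injected with 2.5 ng total mRNA per oocyte: α1, α2, α3 or α5 with β3 and γ2 at 1:1:5, and α4 or α6 with β3 and γ2 at 3:1:5. Oocytes were kept ≥36 h at 18 °C in NDE medium before recording. Compounds were co-applied with GABA titrated to EC3-5 for each oocyte. Curves were fitted with the Hill equation; mean ± SEM from ≥3 oocytes across two batches.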

[11] = Metabolic stability in mouse liver microsomes assessed as parent compound remaining at 10 uM after 60 mins by LC-MS analysis; assay type: ADME, microsome; conditions: read-out: Stability
Outline: (§2)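 The 60 min samples of the microsomal incubation (10 μM compound, human or mouse liver microsomes at 0.5 mg/mL, NADPH regenerating system, 37 °C) were analysed by LC-MS. Detection used SIM mode with dual ESI/APCI ionization, calibrated to the retention times and masses of the parent and its O-demethylated metabolites. Peak intensities were measured.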

[12] = biological target: Mu-type opioid receptor (Homo sapiens) (UniProt P35372); assay: Displacement of [3H]-DAMGO from human recombinant MOR expressed in HEK293 cells at 10 uM after 60 to 90 mins by scintillation counting; assay type: cell-based; conditions: tested as the 2H-labelled form
[13] = system: Liver; assay: Half life in human liver microsomes at 10 uM by LC-MS/MS analysis; assay type: ADME, microsome
Outline: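 Compound at 10 μM final was preincubated 5 min at 37 °C with NADPH regenerating system in phosphate buffer, pH 7.4. Human or mouse liver microsomes (0.5 mg/mL protein) were added to start the reaction. Samples were taken at 0 (no microsomes) and 10–60 min and measured by LC-MS/MS against an internal standard. Half-life = 0.693/k, with k the slope of ln peak-area ratio versus time. Three experiments, each in duplicate.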

[14] = Solubility of the compound in 0.01M HCl at pH 2 after 2 hrs by LC-MS analysis; assay type: physicochemical; conditions: buffer, pH 2, 2 h
Outline: (§3)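 10 mg compound dissolved in 2 mL DMAC; 10 μL of this added to 2 mL DI water (pH 7, sonicated) or 2 mL 0.01 M aq HCl (pH 2), held 2 h at 37 °C. Filtered through 0.45 micron filter, then quantified by LC-MS in SIM mode against calibration curves of standards in DMAC (n = 5); n=3.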

[15] = species on record: Rattus norvegicus; assay: Displacement of [3H]-flunitrazepam from rat brain GABA-A receptor benzodiazepine site […] at 10 uM after 60 to 90 mins by scintillation counting; conditions: tested as the 2H-labelled form
[16] = biological target: GABA-A receptor; alpha-2/beta-3/gamma-2 (Homo sapiens) (UniProt P18507+P28472+P47869); assay: Positive allosteric modulation of GABA-A receptor alpha2beta3gamma2 (unknown origin) expressed in Xenopus laevis oocytes assessed as potentiation of EC3 GABA induced currents up to 1 uM at -60 mV holding potential by electrophysiological method relative to GABA; assay type: cell-based; outline: as §1
[17] = Metabolic stability in human liver microsomes assessed as parent compound remaining at 10 uM after 60 mins by LC-MS analysis; assay type: ADME, microsome; conditions: read-out: Stability; outline: as §2
[18] = biological target: GABA-A receptor; alpha-1/beta-3/gamma-2 (Homo sapiens) (UniProt P14867+P18507+P28472); assay: Positive allosteric modulation of GABA-A receptor alpha1beta3gamma2 (unknown origin) expressed in Xenopus laevis oocytes assessed as potentiation of EC3 GABA induced currents up to 1 uM at -60 mV holding potential by electrophysiological method relative to GABA; assay type: cell-based; outline: as §1
[19] = biological target: GABA-A receptor; alpha-6/beta-3/gamma-2 (Homo sapiens) (UniProt P18507+P28472+Q16445); assay: Positive allosteric modulation of GABA-A receptor alpha6beta3gamma2 (unknown origin) expressed in Xenopus laevis oocytes assessed as potentiation of EC3 GABA induced currents at 30 uM at -60 mV holding potential by electrophysiological method relative to GABA; assay type: cell-based; outline: as §1
[20] = biological target: 5-hydroxytryptamine receptor 2B (Homo sapiens) (UniProt P41595); assay: Displacement of [3H]-LSD from human recombinant 5HT2B receptor expressed in HEK293 cells at 10 uM after 60 to 90 mins by scintillation counting; assay type: cell-based; conditions: tested as the 2H-labelled form
[21] = biological target: 5-hydroxytryptamine receptor 7 (Homo sapiens) (UniProt P34969); assay: Displacement of [3H]-LSD from human recombinant 5HT7 receptor expressed in HEK293 cells at 10 uM after 60 to 90 mins by scintillation counting; assay type: cell-based; conditions: tested as the 2H-labelled form
[22] = biological target: GABA-A receptor; alpha-3/beta-3/gamma-2 (Homo sapiens) (UniProt P18507+P28472+P34903); assay: Positive allosteric modulation of GABA-A receptor alpha3beta3gamma2 (unknown origin) expressed in Xenopus laevis oocytes assessed as potentiation of EC3 GABA induced currents up to 1 uM at -60 mV holding potential by electrophysiological method relative to GABA; assay type: cell-based; outline: as §1
[23] = Aqueous solubility of the compound in DI water at pH 7 after 2 hrs by LC-MS analysis; assay type: physicochemical; conditions: buffer, pH 7, 2 h; outline: as §3
[24] = system: Mus musculus; assay: Neurotoxicity in Swiss Webster mouse assessed as induction of motor impairment at 40 mg/kg administered via oral gavage measured after 10 to 60 mins by rotarod method; assay type: toxicity, organism-based; conditions: in vivo
Outline: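 Female mice were given a single oral gavage dose of 40 mg/kg, either in 50% PBS/40% propylene glycol/10% DMSO or, for poorly soluble compounds, in 2% polyethylene glycol plus 2.5% hydroxymethyl cellulose. Rotarod performance was tested 10, 30 and 60 min after dosing, with diazepam 5 mg/kg as positive control.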

[25] = biological target: T1, 5-hydroxytryptamine receptor 2C (Homo sapiens) (UniProt P28335); assay: Displacement of [3H]-mesulergine from human recombinant 5HT2C receptor expressed in HEK293T cells at 10 uM after 60 to 90 mins by scintillation counting; assay type: cell-based; conditions: HEK-293T, tested as the 2H-labelled form
T1 sequence (whole entry): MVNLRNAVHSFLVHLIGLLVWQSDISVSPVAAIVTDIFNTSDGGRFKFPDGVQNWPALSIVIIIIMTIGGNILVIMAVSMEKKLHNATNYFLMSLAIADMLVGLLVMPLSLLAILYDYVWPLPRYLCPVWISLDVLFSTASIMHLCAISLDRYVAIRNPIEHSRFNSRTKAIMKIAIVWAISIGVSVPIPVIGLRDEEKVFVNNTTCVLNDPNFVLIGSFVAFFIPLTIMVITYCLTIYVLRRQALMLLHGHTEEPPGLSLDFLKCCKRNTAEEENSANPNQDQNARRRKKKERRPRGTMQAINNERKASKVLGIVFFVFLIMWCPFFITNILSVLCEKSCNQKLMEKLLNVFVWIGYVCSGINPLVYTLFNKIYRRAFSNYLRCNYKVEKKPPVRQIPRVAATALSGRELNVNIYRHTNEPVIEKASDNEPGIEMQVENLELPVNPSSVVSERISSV

[26] = biological target: GABA-A receptor; alpha-5/beta-3/gamma-2 (Homo sapiens) (UniProt P18507+P28472+P31644); assay: Positive allosteric modulation of GABA-A receptor alpha5beta3gamma2 (unknown origin) expressed in Xenopus laevis oocytes assessed as potentiation of EC3 GABA induced currents up to 1 uM at -60 mV holding potential by electrophysiological method relative to GABA; assay type: cell-based; outline: as §1

Chain of Mu-type opioid receptor (Homo sapiens) (P35372 whole entry): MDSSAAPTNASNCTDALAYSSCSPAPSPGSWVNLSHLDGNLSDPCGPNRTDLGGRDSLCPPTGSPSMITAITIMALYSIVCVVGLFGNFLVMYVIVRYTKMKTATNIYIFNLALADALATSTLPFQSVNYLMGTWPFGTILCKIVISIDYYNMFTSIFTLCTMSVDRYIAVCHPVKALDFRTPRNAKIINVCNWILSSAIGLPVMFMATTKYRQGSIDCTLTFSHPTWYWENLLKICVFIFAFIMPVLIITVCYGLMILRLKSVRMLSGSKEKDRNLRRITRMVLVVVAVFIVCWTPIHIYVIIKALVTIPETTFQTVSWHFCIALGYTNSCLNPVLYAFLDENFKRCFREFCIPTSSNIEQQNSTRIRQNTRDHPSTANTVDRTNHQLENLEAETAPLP
Chain of Voltage-gated inwardly rectifying potassium channel KCNH2 (Q12809 whole entry): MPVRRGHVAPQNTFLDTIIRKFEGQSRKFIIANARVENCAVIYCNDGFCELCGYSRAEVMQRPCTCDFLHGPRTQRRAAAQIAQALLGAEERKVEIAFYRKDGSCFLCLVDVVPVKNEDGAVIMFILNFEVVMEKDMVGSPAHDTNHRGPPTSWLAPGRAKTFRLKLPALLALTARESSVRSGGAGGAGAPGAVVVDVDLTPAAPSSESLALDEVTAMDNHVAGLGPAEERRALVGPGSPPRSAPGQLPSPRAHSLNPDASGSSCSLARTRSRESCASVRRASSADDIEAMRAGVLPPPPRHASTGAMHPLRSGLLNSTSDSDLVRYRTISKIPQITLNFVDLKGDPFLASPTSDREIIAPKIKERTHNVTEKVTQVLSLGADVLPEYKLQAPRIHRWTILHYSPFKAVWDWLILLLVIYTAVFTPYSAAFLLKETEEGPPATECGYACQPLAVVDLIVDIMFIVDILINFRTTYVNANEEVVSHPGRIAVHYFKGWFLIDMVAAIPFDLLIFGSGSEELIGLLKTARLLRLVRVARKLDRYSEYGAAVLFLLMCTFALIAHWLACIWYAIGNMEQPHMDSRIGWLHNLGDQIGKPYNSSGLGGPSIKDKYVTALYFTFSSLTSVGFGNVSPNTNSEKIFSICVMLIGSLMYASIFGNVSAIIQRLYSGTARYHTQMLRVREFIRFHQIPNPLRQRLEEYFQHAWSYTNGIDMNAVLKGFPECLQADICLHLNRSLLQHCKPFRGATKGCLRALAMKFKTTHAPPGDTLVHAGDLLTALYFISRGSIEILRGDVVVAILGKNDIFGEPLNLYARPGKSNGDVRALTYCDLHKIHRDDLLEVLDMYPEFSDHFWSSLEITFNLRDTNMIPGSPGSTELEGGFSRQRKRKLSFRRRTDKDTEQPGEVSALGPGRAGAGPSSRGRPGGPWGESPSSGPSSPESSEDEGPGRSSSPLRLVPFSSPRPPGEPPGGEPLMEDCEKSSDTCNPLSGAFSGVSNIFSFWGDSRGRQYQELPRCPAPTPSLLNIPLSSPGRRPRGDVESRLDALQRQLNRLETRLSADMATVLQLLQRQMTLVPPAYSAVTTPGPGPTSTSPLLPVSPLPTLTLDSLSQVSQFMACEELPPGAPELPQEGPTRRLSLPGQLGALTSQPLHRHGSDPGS
Chain of 5-hydroxytryptamine receptor 7 (Homo sapiens) (P34969 whole entry): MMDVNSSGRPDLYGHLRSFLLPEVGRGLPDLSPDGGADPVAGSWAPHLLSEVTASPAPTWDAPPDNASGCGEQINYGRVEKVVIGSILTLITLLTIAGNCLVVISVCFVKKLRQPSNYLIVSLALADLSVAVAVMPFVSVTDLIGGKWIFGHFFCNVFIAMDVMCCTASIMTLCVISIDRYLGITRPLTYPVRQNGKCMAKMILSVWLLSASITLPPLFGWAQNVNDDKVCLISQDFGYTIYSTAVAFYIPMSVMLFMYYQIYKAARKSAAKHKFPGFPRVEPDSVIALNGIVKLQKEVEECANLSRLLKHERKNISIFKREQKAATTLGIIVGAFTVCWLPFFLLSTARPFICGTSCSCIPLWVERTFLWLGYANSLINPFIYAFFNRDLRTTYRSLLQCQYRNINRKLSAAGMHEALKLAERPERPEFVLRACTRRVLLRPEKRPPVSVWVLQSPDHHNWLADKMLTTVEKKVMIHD
Chain of 5-hydroxytryptamine receptor 2B (Homo sapiens) (P41595 whole entry): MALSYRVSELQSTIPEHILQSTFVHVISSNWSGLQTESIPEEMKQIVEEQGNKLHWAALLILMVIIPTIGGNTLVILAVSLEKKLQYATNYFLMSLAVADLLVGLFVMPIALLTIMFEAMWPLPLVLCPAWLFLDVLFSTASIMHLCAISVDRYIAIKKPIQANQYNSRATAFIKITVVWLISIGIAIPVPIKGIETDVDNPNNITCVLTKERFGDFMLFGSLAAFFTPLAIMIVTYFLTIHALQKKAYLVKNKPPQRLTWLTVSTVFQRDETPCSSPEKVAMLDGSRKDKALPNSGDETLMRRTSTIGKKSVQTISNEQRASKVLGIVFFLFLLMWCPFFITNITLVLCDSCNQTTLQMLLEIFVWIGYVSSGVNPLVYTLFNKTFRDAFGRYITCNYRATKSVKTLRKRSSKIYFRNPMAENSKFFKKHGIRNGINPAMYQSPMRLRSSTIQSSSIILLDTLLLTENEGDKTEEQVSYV

[2H]C([2H])([2H])Oc1ccc(-n2nc3c4ccc(O)cc4[nH]cc-3c2=O)cc1
Drug metabolism [1]: Metabolite_Detected
Drug metabolism [2]: Metabolite_Detected

[2H]C([2H])([2H])Oc1ccc2c3nn(-c4ccc(O)cc4)c(=O)c-3c[nH]c2c1
Drug metabolism [3]: Metabolite_Detected
Drug metabolism [4]: Metabolite_Detected

[2H]C([2H])([2H])Oc1ccc2c3nn(-c4ccc(O)nc4)c(=O)c-3c[nH]c2c1
Drug metabolism [5]: Metabolite_Detected
Drug metabolism [6]: Metabolite_Detected

O=c1c2c[nH]c3cc(O)ccc3c-2nn1-c1ccc(O)nc1
Drug metabolism [7]: Metabolite_Detected
Drug metabolism [8]: Metabolite_Detected
Drug metabolism [5]: Metabolite_Detected
Drug metabolism [6]: Metabolite_Detected

COc1ccc2c3nn(-c4ccc(O)cc4)c(=O)c-3c[nH]c2c1
Drug metabolism [1]: Metabolite_Detected
Drug metabolism [2]: Metabolite_Detected

COc1ccc(-n2nc3c4ccc(Br)cc4[nH]cc-3c2=O)cc1
inhibition (INH) [9]: Not Active
Activity [10]: < 0%
remaining at 1 h, 10 µM [11]: 69%
inhibition [12]: Active
t1/2 [13]: 1.7 h
solubility [14]: 3.3 µM (≈ 1.22 µg/mL)
inhibition [15]: Active
Activity [16]: < 0%
remaining at 1 h, 10 µM [17]: 66.9%
Activity [18]: < 0%
Activity [19]: 900%
Activity ([19]; tested as the 2H-labelled form): inactive
inhibition [20]: Active
inhibition [21]: Active
Activity [22]: < 0%
solubility [23]: 8.3 µM (≈ 3.07 µg/mL)
Activity [24]: Non-Toxic
inhibition [25]: Active
Activity [26]: < 0%

COc1cccc(-n2nc3c4cc(Cl)ccc4[nH]cc-3c2=O)c1
inhibition (INH) [9]: Not Active
Activity [10]: < 0%
remaining at 1 h, 10 µM [11]: 59.8%
t1/2 [13]: 3.4 h
solubility [14]: 2.6 µM (≈ 0.847 µg/mL)
inhibition [15]: Active
Activity [16]: < 0%
remaining at 1 h, 10 µM [17]: 81.4%
Activity [18]: < 0%
Activity [19]: 400%
Activity ([19]; tested as the 2H-labelled form): inactive
Activity [22]: < 0%
solubility [23]: 6.8 µM (≈ 2.22 µg/mL)
Activity [24]: Non-Toxic
Activity [26]: < 0%

COc1cccc(-n2nc3c4ccc(Br)cc4[nH]cc-3c2=O)c1
inhibition [12]: Active
inhibition [15]: Active
inhibition [20]: Active
inhibition [21]: Active
inhibition [25]: Active

O=c1c2c[nH]c3cc(O)ccc3c-2nn1-c1ccc(O)cc1
Drug metabolism [1]: Metabolite_Detected
Drug metabolism [3]: Metabolite_Detected
Drug metabolism [4]: Metabolite_Detected
Drug metabolism [2]: Metabolite_Detected

COc1ccc2c3nn(-c4ccc(O)nc4)c(=O)c-3c[nH]c2c1
Drug metabolism [7]: Metabolite_Detected
Drug metabolism [8]: Metabolite_Detected

[2H]C([2H])([2H])Oc1ccc(-n2nc3c4ccc(O)cc4[nH]cc-3c2=O)cn1
Drug metabolism [7]: Metabolite_Detected
Drug metabolism [8]: Metabolite_Detected

COc1ccc(-n2nc3c4ccc(O)cc4[nH]cc-3c2=O)cn1
Drug metabolism [5]: Metabolite_Detected
Drug metabolism [6]: Metabolite_Detected

COc1ccc(-n2nc3c4ccc(O)cc4[nH]cc-3c2=O)cc1
Drug metabolism [3]: Metabolite_Detected
Drug metabolism [4]: Metabolite_Detected
